Source: ChEMBL document CHEMBL2346664, “Synthesis, characterization and in vitro anticancer evaluation of novel 1,2,4-triazolin-3-one derivatives” (2013)

Key:
Format in all cases: functional
[1] = Growth inhibition of human Hs 578T cells assessed as cell growth at 10 '-4 M after 48 hrs by sulforhodamine B assay; details: read-out: Activity
[2] = tested on: A549; assay: Growth inhibition of human A549 cells assessed as cell growth at 10 '-5 M after 48 hrs by sulforhodamine B assay; details: A549, 48 h, read-out: Activity
How it was run: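 Percent growth at each of the five concentrations of the 48 h continuous-exposure NCI SRB screen. Drug stocks were in DMSO at 400× the top final concentration and diluted in medium with gentamicin. Growth was calculated as [(Ti-Tz)/(C-Tz)]×100 when Ti ≥ Tz, or [(Ti-Tz)/Tz]×100 when Ti < Tz. Tz plates were fixed at drug addition; untreated wells served as control. Absorbance was read at 515 nm.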

[3] = tested on: MOLT-4; assay: Growth inhibition of human MOLT4 cells assessed as cell growth at 10 '-8 M after 48 hrs by sulforhodamine B assay; details: MOLT-4, 48 h, read-out: Activity
[4] = tested on: LOX IMVI; assay: Growth inhibition of human LOXIMVI cells assessed as cell growth at 10 '-8 M after 48 hrs by sulforhodamine B assay; details: read-out: Activity
[5] = tested on: PC-3; assay: Growth inhibition of human PC3 cells assessed as growth inhibition at 10 uM after 48 hrs by sulforhodamine B assay; details: PC-3, 48 h, read-out: GI
[6] = tested on: PC-3; assay: Growth inhibition of human PC3 cells after 48 hrs by sulforhodamine B assay; details: PC-3, 48 h
[7] = tested on: SW-620; assay: Growth inhibition of human SW620 cells assessed as cell growth at 10 '-6 M after 48 hrs by sulforhodamine B assay; details: SW-620, 48 h, read-out: Activity
[8] = tested on: OVCAR-3; assay: Growth inhibition of human OVCAR3 cells assessed as cell growth at 10 '-4 M after 48 hrs by sulforhodamine B assay; details: OVCAR-3, 48 h, read-out: Activity
[9] = tested on: PC-3; assay: Growth inhibition of human PC3 cells assessed as cell growth at 10 '-4 M after 48 hrs by sulforhodamine B assay; details: PC-3, 48 h, read-out: Activity
[10] = tested on: NCI-H23; assay: Growth inhibition of human NCI-H23 cells assessed as cell growth at 10 '-8 M after 48 hrs by sulforhodamine B assay; details: NCI-H23, 48 h, read-out: Activity
[11] = tested on: HOP-92; assay: Growth inhibition of human HOP92 cells assessed as cell growth at 10 '-4 M after 48 hrs by sulforhodamine B assay; details: HOP-92, 48 h, read-out: Activity
[12] = tested on: IGROV-1; assay: Growth inhibition of human IGROV1 cells assessed as cell growth at 10 '-7 M after 48 hrs by sulforhodamine B assay; details: IGROV-1, 48 h, read-out: Activity
[13] = tested on: SF-295; assay: Growth inhibition of human SF295 cells assessed as growth inhibition at 10 uM after 48 hrs by sulforhodamine B assay; details: SF-295, 48 h, read-out: GI
[14] = tested on: SW-620; assay: Growth inhibition of human SW620 cells after 48 hrs by sulforhodamine B assay; details: SW-620, 48 h
[15] = tested on: SF-539; assay: Growth inhibition of human SF539 cells assessed as cell growth at 10 '-5 M after 48 hrs by sulforhodamine B assay; details: SF-539, 48 h, read-out: Activity
[16] = Growth inhibition of human HCC2998 cells assessed as cell growth at 10 '-4 M after 48 hrs by sulforhodamine B assay; details: HCC 2998, 48 h, read-out: Activity
[17] = tested on: HCT-116; assay: Growth inhibition of human HCT116 cells after 48 hrs by sulforhodamine B assay; details: HCT-116, 48 h
How it was run: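 NCI 60-cell-line five-dose screen. Cells were plated at 5,000–40,000/well by doubling time and grown 24 h at 37 °C, 5% CO2. Time-zero plates were TCA-fixed. Drug from DMSO stock was tested at 0.01, 0.1, 1, 10 and 100 µM final for 48 h continuous exposure. Read-out was SRB at 515 nm. GI50 is the concentration giving 50% reduction in net protein increase versus untreated control.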

[18] = tested on: A498; assay: Growth inhibition of human A498 cells assessed as growth inhibition at 10 uM after 48 hrs by sulforhodamine B assay; details: A498, 48 h, read-out: GI
How it was run: (§1)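 Percent growth inhibition from the single 10^-5 M NCI-60 screen, reported as 100 minus growth percent. Growth percent was measured after 48 h drug exposure at 37 °C, 5% CO2, using TCA fixation, SRB staining and absorbance at 515 nm, against untreated controls and time-zero plates.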

[19] = tested on: MCF7; assay: Growth inhibition of human MCF7 cells assessed as cell growth at 10 '-6 M after 48 hrs by sulforhodamine B assay; details: MCF7, 48 h, read-out: Activity
[20] = tested on: SK-OV-3; assay: Growth inhibition of human SKOV3 cells assessed as cell growth at 10 '-4 M after 48 hrs by sulforhodamine B assay; details: SK-OV-3, 48 h, read-out: Activity
[21] = tested on: HT-29; assay: Growth inhibition of human HT-29 cells assessed as cell growth at 10 '-4 M after 48 hrs by sulforhodamine B assay; details: HT-29, 48 h, read-out: Activity
[22] = tested on: RPMI-8226; assay: Growth inhibition of human RPMI8226 cells assessed as cell growth at 10 '-5 M after 48 hrs by sulforhodamine B assay; details: RPMI-8226, 48 h, read-out: Activity
[23] = tested on: RPMI-8226; assay: Growth inhibition of human RPMI8226 cells assessed as cell growth at 10 '-7 M after 48 hrs by sulforhodamine B assay; details: RPMI-8226, 48 h, read-out: Activity
[24] = tested on: NCI-H522; assay: Growth inhibition of human NCI-H522 cells after 48 hrs by sulforhodamine B assay; details: NCI-H522, 48 h
[25] = tested on: ACHN; assay: Growth inhibition of human ACHN cells assessed as growth inhibition at 10 uM after 48 hrs by sulforhodamine B assay; details: read-out: GI; how it was run: as §1
[26] = tested on: SF-295; assay: Growth inhibition of human SF295 cells after 48 hrs by sulforhodamine B assay; details: SF-295, 48 h
[27] = tested on: OVCAR-8; assay: Growth inhibition of human OVCAR8 cells after 48 hrs by sulforhodamine B assay; details: OVCAR-8, 48 h
[28] = tested on: MOLT-4; assay: Growth inhibition of human MOLT4 cells assessed as cell growth at 10 '-6 M after 48 hrs by sulforhodamine B assay; details: MOLT-4, 48 h, read-out: Activity
[29] = Growth inhibition of human […] cells assessed as cell growth at 10 uM after 48 hrs by sulforhodamine B assay; details: read-out: Activity
How it was run: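 NCI-60 primary screen at a single dose of 10^-5 M. Output is mean growth percent of treated cells relative to untreated controls, where values between 0 and 100 indicate growth inhibition and values below 0 indicate cytotoxicity. Cells were plated 24 h before drug, incubated 48 h at 37 °C, 5% CO2, and stained with SRB after TCA fixation. Suspension cells were fixed with 80% TCA (16% final).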

[30] = read-out: LD50 (the source's name)

Cc1cc(=O)oc2cc(OCCn3c(C)nn(-c4ccc(Cl)cc4)c3=O)ccc12
growth at 100 µM [1]: 7% | growth at 10 µM [2]: 37% | growth at 0.01 µM [3]: 104% | growth at 0.01 µM [4]: 96% | inhibition of growth at 10 µM [5]: 51.5% | GI50 [6]: 8130 nM | TGI [6]: > 1000 nM | CC50 [6, 30]: > 1000 nM | growth at 1 µM [7]: 68% | growth at 100 µM [8]: -29% | growth at 100 µM [9]: 34% | growth at 0.01 µM [10]: 98% | growth at 100 µM [11]: 32% | growth at 0.1 µM [12]: 112% | inhibition of growth at 10 µM [13]: 86% | GI50 [14]: 2200 nM | TGI [14]: > 1000 nM | CC50 [14, 30]: > 1000 nM | growth at 10 µM [15]: 25% | growth at 100 µM [16]: 17% | GI50 [17]: 3570 nM | TGI [17]: > 1000 nM | CC50 [17, 30]: > 1000 nM | inhibition of growth at 10 µM [18]: 74.3% | growth at 1 µM [19]: 77% | growth at 100 µM [20]: -7% | growth at 100 µM [21]: 9% | growth at 10 µM [22]: 50% | growth at 0.1 µM [23]: 97% | GI50 [24]: 3850 nM | TGI [24]: 3820 nM | CC50 [24, 30]: > 1000 nM | inhibition of growth at 10 µM [25]: 58.1% | GI50 [26]: 4730 nM | TGI [26]: > 1000 nM | CC50 [26, 30]: > 1000 nM | GI50 [27]: 5170 nM | TGI [27]: > 1000 nM | CC50 [27, 30]: > 1000 nM | growth at 1 µM [28]: 100% | growth at 10 µM [29]: 32.9%
